{"source": "ChEMBL document CHEMBL2406928", "about": "“Discovery of novel insulin-like growth factor-1 receptor inhibitors with unique time-dependent binding kinetics” (ACS Med Chem Lett, 2013)", "key": {"GEO": {"test_system": "GEO", "experiment": "(§1) Antitumor activity against human GEO cells xenografted in nu/nu CD1 mouse assessed as tumor growth inhibition administered as intermittent dosing regimen relative to vehicle-treated control", "type": "functional"}, "Mus musculus [1]": {"test_system": "Mus musculus", "experiment": "In vivo inhibition of IGF-1R phosphorylation in human GEO cells xenografted in nu/nu CD1 mouse at 2 mg/kg, po measured up to 48 hrs relative to control", "type": "functional", "summary_of_the_method": "(§2)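 Single oral dose of 2 mg/kg to mice bearing GEO colon cancer xenografts (IGF-1R/IGF-II autocrine loop). Phosphorylation of IGF-1R and of IR in tumors followed over time up to 48 h after dosing, expressed as inhibition versus control.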"}, "[2]": {"experiment": "Aqueous solubility of the compound", "type": "physicochemical", "details": "buffer"}, "[3]": {"experiment": "Oral bioavailability in CD1 mouse at 2.5 mg/kg", "type": "ADME, organism-based", "details": "plasma"}, "[4]": {"experiment": "Plasma concentration in CD1 mouse at 2.5 mg/kg, po measured at 24 hrs", "type": "ADME, organism-based", "parameters": "dose 2.5 mg/kg, route oral"}, "Mus musculus [5]": {"test_system": "Mus musculus", "experiment": "In vivo inhibition of IR phosphorylation in human GEO cells xenografted in nu/nu CD1 mouse at 2 mg/kg, po measured up to 48 hrs relative to control", "type": "functional", "summary_of_the_method": "as §2"}, "[6]": {"experiment": "Plasma concentration in CD1 mouse at 2.5 mg/kg, po measured at 8 hrs", "type": "ADME, organism-based", "parameters": "dose 2.5 mg/kg, route oral"}, "[7]": {"experiment": "Antitumor activity against human GEO cells xenografted in nu/nu CD1 mouse assessed as tumor growth inhibition at 2 mg/kg, po q7d administered for 14 days measured twice per week relative to vehicle-treated control", "details": "336 h, read-out: TGI"}, "[8]": {"experiment": "Volume of distribution at steady state in CD1 mouse at 5 mg/kg, iv", "type": "ADME, organism-based", "parameters": "dose 5 mg/kg, route intravenous", "details": "in vivo, read-out: Vdss"}, "[9]": {"experiment": "Cmax in CD1 mouse at 2.5 mg/kg, po", "type": "ADME, organism-based", "parameters": "dose 2.5 mg/kg, route oral", "details": "in vivo"}, "[10]": {"experiment": "Clearance in CD1 mouse at 5 mg/kg, iv", "type": "ADME, organism-based", "parameters": "dose 5 mg/kg, route intravenous", "details": "in vivo"}, "[11]": {"experiment": "Tmax in CD1 mouse at 2.5 mg/kg, po", "type": "ADME, organism-based", "parameters": "dose 2.5 mg/kg, route oral", "details": "in vivo"}, "[12]": {"experiment": "as §1", "type": "functional"}, "[13]": {"experiment": "Plasma concentration in CD1 mouse at 5 mg/kg, po measured at 24 hrs", "type": "ADME, organism-based", "parameters": "dose 5 mg/kg, route oral"}, "[14]": {"experiment": "Tmax in CD1 mouse at 5 mg/kg, po", "type": "ADME, organism-based", "parameters": "dose 5 mg/kg, route oral", "details": "in vivo"}, "[15]": {"experiment": "Volume of distribution at steady state in CD1 mouse at 0.5 mg/kg, iv", "type": "ADME, organism-based", "parameters": "dose 0.5 mg/kg, route intravenous", "details": "in vivo, read-out: Vdss"}, "[16]": {"experiment": "Oral bioavailability in CD1 mouse at 5 mg/kg", "type": "ADME, organism-based", "details": "plasma"}, "[17]": {"experiment": "Cmax in CD1 mouse at 5 mg/kg, po", "type": "ADME, organism-based", "parameters": "dose 5 mg/kg, route oral", "details": "in vivo"}, "[18]": {"experiment": "Clearance in CD1 mouse at 0.5 mg/kg, iv", "type": "ADME, organism-based", "parameters": "dose 0.5 mg/kg, route intravenous", "details": "in vivo"}, "[19]": {"experiment": "Antitumor activity against human GEO cells xenografted in nu/nu CD1 mouse assessed as tumor growth inhibition at 5 mg/kg, po qd administered for 14 days measured twice per week relative to vehicle-treated control", "type": "functional", "details": "336 h, read-out: TGI", "summary_of_the_method": "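GEO human colon cancer xenografts in mice; oral dosing at 5 mg/kg once daily, days 1–14. Tumor volumes expressed as mean percentage of initial volume ± SE; TGI calculated relative to vehicle-treated group.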"}, "[20]": {"experiment": "Plasma concentration in CD1 mouse at 5 mg/kg, po measured at 8 hrs", "type": "ADME, organism-based", "parameters": "dose 5 mg/kg, route oral"}, "[21]": {"molecular_target": "Insulin-like growth factor 1 receptor (Homo sapiens) (UniProt P08069)", "sequence (P08069 31-736 limits assumed)": "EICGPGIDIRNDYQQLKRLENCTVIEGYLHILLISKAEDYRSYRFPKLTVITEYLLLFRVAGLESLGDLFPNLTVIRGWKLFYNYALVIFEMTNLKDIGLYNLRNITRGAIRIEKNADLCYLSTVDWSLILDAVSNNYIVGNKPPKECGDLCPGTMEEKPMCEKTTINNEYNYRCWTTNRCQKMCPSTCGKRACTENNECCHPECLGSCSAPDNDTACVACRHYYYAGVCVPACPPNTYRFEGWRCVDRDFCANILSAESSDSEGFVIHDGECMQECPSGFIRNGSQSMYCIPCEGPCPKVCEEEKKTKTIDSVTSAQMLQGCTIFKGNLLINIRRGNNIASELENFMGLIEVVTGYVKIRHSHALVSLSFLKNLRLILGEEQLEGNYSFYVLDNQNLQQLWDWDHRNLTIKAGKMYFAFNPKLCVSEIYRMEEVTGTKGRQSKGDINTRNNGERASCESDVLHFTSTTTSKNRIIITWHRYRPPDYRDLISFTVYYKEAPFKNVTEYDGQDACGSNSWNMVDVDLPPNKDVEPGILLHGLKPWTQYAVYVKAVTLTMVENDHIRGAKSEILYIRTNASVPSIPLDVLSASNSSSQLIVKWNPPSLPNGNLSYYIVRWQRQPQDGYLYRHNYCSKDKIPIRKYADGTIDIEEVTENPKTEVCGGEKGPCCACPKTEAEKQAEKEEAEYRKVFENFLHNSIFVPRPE", "sequence (P08069 741-1367 limits assumed)": "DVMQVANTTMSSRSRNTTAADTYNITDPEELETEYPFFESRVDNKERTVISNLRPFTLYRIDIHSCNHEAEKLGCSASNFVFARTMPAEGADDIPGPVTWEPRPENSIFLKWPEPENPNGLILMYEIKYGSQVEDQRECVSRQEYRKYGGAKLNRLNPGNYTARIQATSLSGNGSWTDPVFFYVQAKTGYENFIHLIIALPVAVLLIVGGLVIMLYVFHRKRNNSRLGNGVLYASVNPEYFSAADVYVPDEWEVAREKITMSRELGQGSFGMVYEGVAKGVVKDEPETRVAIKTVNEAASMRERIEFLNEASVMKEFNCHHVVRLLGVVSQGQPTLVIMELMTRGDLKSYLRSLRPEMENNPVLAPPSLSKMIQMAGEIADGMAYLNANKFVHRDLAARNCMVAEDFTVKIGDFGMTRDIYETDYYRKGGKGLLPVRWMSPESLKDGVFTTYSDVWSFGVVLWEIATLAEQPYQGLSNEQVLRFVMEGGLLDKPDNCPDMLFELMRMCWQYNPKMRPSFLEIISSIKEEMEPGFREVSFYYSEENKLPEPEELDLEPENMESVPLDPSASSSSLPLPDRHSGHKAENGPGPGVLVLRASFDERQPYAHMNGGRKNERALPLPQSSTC"}}, "note": "The source made the active and inactive calls. The rule behind the calls is not given here."}
{"smiles": "CCOc1cc(-c2ccccc2)nc2cc(-c3nc([C@H]4C[C@@](C)(O)C4)n4ccnc(N)c34)ccc12", "values": [{"measurement": "TGI", "setting": "GEO", "result": "Active"}, {"measurement": "inhibition in vivo at 2 mg/kg", "setting": "Mus musculus [1]", "result": 80, "unit": "%"}, {"measurement": "solubility", "setting": "[2]", "result": "soluble"}, {"measurement": "bioavailability", "setting": "[3]", "result": 63, "unit": "%"}, {"measurement": "concentration at 24 h", "setting": "[4]", "result": "< 30", "unit": "nM"}, {"measurement": "inhibition in vivo at 2 mg/kg", "setting": "Mus musculus [5]", "result": 80, "unit": "%"}, {"measurement": "concentration at 8 h", "setting": "[6]", "result": 320, "unit": "nM"}, {"measurement": "inhibition in vivo at 2 mg/kg", "setting": "[7]", "result": 66, "unit": "%"}, {"measurement": "Vd", "setting": "[8]", "result": 1.5, "unit": "L/kg"}, {"measurement": "Cmax", "setting": "[9]", "result": 2200, "unit": "nM"}, {"measurement": "clearance", "setting": "[10]", "result": 5, "unit": "mL/min/kg"}, {"measurement": "Tmax", "setting": "[11]", "result": 30, "unit": "min"}]}
{"smiles": "COc1cc(-c2ccccc2)nc2cc(-c3nc([C@H]4C[C@@](C)(O)C4)n4ccnc(N)c34)ccc12", "values": [{"measurement": "TGI", "setting": "[12]", "result": "<50", "unit": "%"}, {"measurement": "concentration at 24 h", "setting": "[13]", "result": "< 30", "unit": "nM"}, {"measurement": "Tmax", "setting": "[14]", "result": 30, "unit": "min"}, {"measurement": "Vd", "setting": "[15]", "result": 2.4, "unit": "L/kg"}, {"measurement": "bioavailability", "setting": "[16]", "result": 74, "unit": "%"}, {"measurement": "Cmax", "setting": "[17]", "result": 3200, "unit": "nM"}, {"measurement": "clearance", "setting": "[18]", "result": 17, "unit": "mL/min/kg"}, {"measurement": "inhibition in vivo at 5 mg/kg", "setting": "[19]", "result": 64, "unit": "%"}, {"measurement": "concentration at 8 h", "setting": "[20]", "result": 280, "unit": "nM"}]}
{"smiles": "C[C@]1(O)C[C@@H](c2nc(-c3ccc4ccc(-c5ccccc5)nc4c3)c3c(N)nccn32)C1", "values": [{"measurement": "T1/2", "setting": "[21]", "result": 12, "unit": "min"}]}
